Common to all, as to type: functional, cell-based
The test system of experiment [1] is BXPC-3. As to the kind of experiment: Cytotoxicity against human BxPC3 cells.
The test system of experiment [2] is PC-3. Description: Cytotoxicity against human PC3 cells.
In experiment [3] the test system is MCF7. Description: Cytotoxicity against human MCF7 cells.
Experiment [4] deals with MDA-MB-435. Description: Cytotoxicity against human MDA-MB-435 cells.
Experiment [5] has as its system MDA-MB-231. Description: Cytotoxicity against human MDA-MB-231 cells.
In experiment [6] the test system is MDA-MB-468. As to the kind of experiment: Cytotoxicity against human MDA-MB-468 cells.
The subject of experiment [7] is A549. As to the kind of experiment: Cytotoxicity against human A549 cells.
In experiment [8] the test system is HCT-116. Description: Cytotoxicity against human HCT116 cells.
Experiment [9] has as its system MCF7. Description: Cell cycle arrest in human MCF7 cells assessed as accumulation of cells at G1 phase at 10 uM after 24 hrs by FACS analysis. A digest of the protocol:
(§1)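 MCF-7 breast cells were exposed to each compound at 10 μM for 24 h. Cell-cycle distribution was then analysed by FACS, reading the percentage of cells in G1 and S phases.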
A general note: Flow cytometry measures light scatter and fluorescence of single cells or particles in a stream.

Experiment [10] relates to MCF7. Description: Cell cycle arrest in human MCF7 cells assessed as accumulation of cells at S phase at 10 uM after 24 hrs by FACS analysis. A digest of the protocol:
as §1

Experiment [11] relates to BXPC-3. As to the kind of experiment: Cell cycle arrest in human BxPC3 cells assessed as accumulation of cells at S phase at 10 uM after 24 hrs by FACS analysis. A digest of the protocol:
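BxPC3 cells were treated with each compound at 10 μM. The cell-cycle profile was determined by FACS as the percentage of cells in each phase, including S and G2/M.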

The subject of experiment [12] is MCF7. As to the kind of experiment: Cell cycle arrest in human MCF7 cells assessed as decrease of cells at S phase at 10 uM after 24 hrs by FACS analysis. A digest of the protocol: (§2)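 Cells were treated with a single 10 μM concentration and analysed by FACS for cell-cycle distribution. The read-out was the percentage of cells in the G1, S and G2/M phases. A 24 h exposure is stated for MCF-7; no duration is given for BxPC3.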

Experiment [13] deals with BXPC-3. Description: Cell cycle arrest in human BxPC3 cells assessed as accumulation of cells at G2/M phase at 10 uM after 24 hrs by FACS analysis. A digest of the protocol: as §2

pIC50: −log10 of the molar value. The source made the active and inactive calls. The rule behind the calls is not given here. Bounds are passed on as bounds.

As usually defined, the pIC50 is −log10 of the IC50, conventionally taken in molar units. Low readings indicate a large IC50, high ones a small IC50. `C[C@@H]1O[C@@H](n2c3ccccc3c3c4c(c5c6ccccc6ccc5c32)C(=O)NC4=O)[C@H](O)[C@H](O)[C@H]1O`: the pIC50 was 5.14 in experiment [1]; 5.57 in experiment [2]; 5.35 in experiment [3]; 5.44 in experiment [4]; 5.33 in experiment [5]; 5.30 in experiment [6]. Further, the pIC50 in experiment [7] was 5.55; in experiment [8] it was 5.51. In experiment [9], the result was inactive. The outcome in [10] was Active.

Take `O=C1NC(=O)c2c1c1c3ccccc3ccc1c1c2c2ccccc2n1[C@@H]1O[C@H](CO)[C@@H](O)[C@H]1O`: the negative logarithm of the IC50 (pIC50) in experiment [1] was 5.28; in [2], 5.62; in [3], 5.28; in experiment [4] it was 5.49; in experiment [5] it was 5.62; in experiment [6], 5.36. Besides, the pIC50 in [7] was 5.68; in [8], 5.42. Besides, the outcome in [9] was inactive. Further, the result in [10] and in experiment [11] was Active.

For the compound `O=C1NC(=O)c2c1c1c3ccccc3ccc1c1c2c2ccccc2n1[C@@H]1O[C@H](CO)[C@@H](O)[C@H](O)[C@H]1O`, the pIC50 in experiment [1] is 5.27; in experiment [2] it was 5.64; in [3], 5.21; in experiment [4], 5.46; in experiment [5], 5.57; in experiment [6], 5.21. Moreover, the negative logarithm of the IC50 (pIC50) is 5.55 in experiment [7] and 5.29 in [8]. Also, the result in [9] was inactive. For the same compound, the result in [10] and in [11] was Active.

Consider `O=C1NC(=O)c2c1c1c3ccccc3ccc1c1[nH]c3ccccc3c21`, for which the pIC50 is 5.08 in experiment [1]; 5.23 in experiment [2]; 5.08 in experiment [3]; 5.24 in experiment [4]; 5.09 in experiment [5]; less than 5.00 in experiment [6]. In addition, the pIC50 in [7] is 5.59; in experiment [8] it was 5.24. In addition, the outcome in experiment [9], in [12] and in [13] was Active.

Take `O=C1NC(=O)c2c1c1c3ccccc3ccc1c1c2c2ccccc2n1[C@H]1OC[C@@H](O)[C@@H](O)[C@H]1O`: the negative-log IC50 (pIC50) in [1] was 5.18; in experiment [2], 5.68; in experiment [3] it was 5.32; in experiment [4], 5.48; in [5], 5.48; in experiment [6] it was 5.47. For the same compound, the negative-log IC50 (pIC50) was 5.70 in experiment [7] and 5.22 in [8]. The outcome in experiment [9] was inactive. Further, the outcome in experiment [10] was Active.

Consider `O=C1NC(=O)c2c1c1c3ccccc3ccc1c1c2c2ccccc2n1[C@H]1C[C@H](O)[C@@H](CO)O1`, for which the pIC50 was 5.13 in [1]; 5.59 in [2]; 5.14 in experiment [3]; 5.39 in [4]; 5.48 in [5]; 5.04 in experiment [6]. In addition, the negative logarithm of the IC50 (pIC50) in experiment [7] was 5.47; in [8] it was 5.06. Moreover, in [9], the result was inactive. Also, the result in [10] and in [11] was Active.

Values taken from ChEMBL document CHEMBL1777742, “Synthesis, cytotoxic activities and cell cycle arrest profiles of naphtho[2,1-α]pyrrolo[3,4-c]carbazole-5,7(6H,12H)-dione glycosides” (Bioorg Med Chem Lett, 2011).
